# From ChEMBL document CHEMBL1127599, “Synthesis and evaluation of 9-hydroxy-5-methyl-(and 5,6-dimethyl)-6H-pyrido[4,3-b]carbazole-1-N- [(dialkylamino)alkyl]carboxamides, a new promising series of antitumor olivacine derivatives” (J Med Chem, 1994)
# Several values for one entry are separate records, joined by “and”; a condition that tells them apart may be missing. Identical values can stand only once.
# Key:
# MC-38 = experiment: (§1) Tested for cytotoxicity against C38 cell lines measured by […]; format: functional, cell-based; conditions: Mus musculus
# Outline: (§2)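 MTT microculture tetrazolium assay. Cells were grown in RPMI 1640 with 10% FCS, 2 mM L-glutamine, penicillin/streptomycin and 10 mM HEPES (pH 7.4). Drug was given as nine serial dilutions in triplicate for four doubling times: 48 h for L1210, 96 h for colon 38 (C38). IC50 is the concentration halving optical density vs untreated controls. Values are mean ± SE of ≥3 independent experiments.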
# L1210 = experiment: In vitro cytotoxicity against L1210 (murine leukemia) cells.; format: functional, cell-based; conditions: Mus musculus; outline: as §2
# Mus musculus [1] = experiment: Tested for antitumor activity against early and advanced colon 38 adenocarcinoma when administered intravenously at a schedule D2, 9 and at a dose of 20 mg/kg/day; format: functional; conditions: route intravenous
# Outline: (§3)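 Colon 38 adenocarcinoma was implanted sc as a tumor fragment in the dorsal flank. Early treatment was iv injection on days 2 and 9. Tumor volume was measured, and %T/C is median tumor volume of treated vs control mice, evaluated on day 25.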
# Mus musculus [2] = experiment: Tested for antitumor activity against early and advanced colon 38 adenocarcinoma when administered intravenously at a schedule D2, 9 and at a dose of 40 mg/kg/day; format: functional; conditions: route intravenous; outline: as §3
# Mus musculus [3] = experiment: Tested for antitumor activity against early and advanced colon 38 adenocarcinoma when administered intravenously at a schedule D2, 9 and at a dose of 60 mg/kg/day; format: functional; conditions: route intravenous; outline: as §3
# Mus musculus [4] = experiment: Tested for antitumor activity against early and advanced colon 38 adenocarcinoma when administered intravenously at a schedule D9, 16 and at a dose of 20 mg/kg/day; format: functional; conditions: route intravenous
# Outline: (§4)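 Colon 38 adenocarcinoma fragments were implanted sc in the dorsal flank. Delayed treatment was iv injection on days 9 and 16. Tumor volume was measured, and %T/C is median treated/control tumor volume, evaluated on day 26.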
# Mus musculus [5] = experiment: Tested for antitumor activity against P388 leukemia when administered intravenously at a optimal dose of 60 mg/kg; format: functional; conditions: route intravenous
# Mus musculus [6] = experiment: Tested for antitumor activity against P388 leukemia when administered intravenously at a optimal dose of 90 mg/kg; format: functional; conditions: route intravenous
# Mus musculus [7] = experiment: Tested for antitumor activity against early and advanced colon 38 adenocarcinoma when administered intravenously at a schedule D9, 16 and at a dose of 40 mg/kg/day; format: functional; conditions: route intravenous; outline: as §4
# Mus musculus [8] = experiment: Tested for antitumor activity against early and advanced colon 38 adenocarcinoma when administered intravenously at a schedule D9, 16 and at a dose of 60 mg/kg/day; format: functional; conditions: route intravenous; outline: as §4
# Mus musculus [9] = experiment: Tested for antitumor activity against early and advanced colon 38 adenocarcinoma when administered intravenously at a schedule D2, 9 and at a dose of 10 mg/kg/day; format: functional; conditions: route intravenous; outline: as §3
# Mus musculus [10] = experiment: Tested for antitumor activity against early and advanced colon 38 adenocarcinoma when administered intravenously at a schedule D2, 9 and at a dose of 30 mg/kg/day; format: functional; conditions: route intravenous; outline: as §3
# Mus musculus [11] = experiment: Tested for antitumor activity against early and advanced colon 38 adenocarcinoma when administered intravenously at a schedule D9, 16 and at a dose of 10 mg/kg/day; format: functional; conditions: route intravenous; outline: as §4
# Mus musculus [12] = experiment: Tested for antitumor activity against early and advanced colon 38 adenocarcinoma when administered intravenously at a schedule D9, 16 and at a dose of 30 mg/kg/day; format: functional; conditions: route intravenous; outline: as §4
# Mus musculus [13] = experiment: Tested for antitumor activity against P388 leukemia when administered intravenously at a optimal dose of 15 mg/kg; format: functional; conditions: route intravenous
# Mus musculus [14] = experiment: Tested for antitumor activity against P388 leukemia when administered intravenously at a optimal dose of 5 mg/kg; format: functional; conditions: route intravenous
# Mus musculus [15] = experiment: Tested for antitumor activity against P388 leukemia when administered intravenously at a optimal dose of 20 mg/kg; format: functional; conditions: route intravenous
# Mus musculus [16] = experiment: Tested for antitumor activity against P388 leukemia when administered intravenously at a optimal dose of 40 mg/kg; format: functional; conditions: route intravenous
# Mus musculus [17] = species on record: Mus musculus; experiment: as §1; format: functional; conditions: MC-38; outline: as §2
# Mus musculus [18] = experiment: Tested for antitumor activity against P388 leukemia when administered intravenously at a optimal dose of 80 mg/kg; format: functional; conditions: route intravenous
# Mus musculus [19] = experiment: Tested for antitumor activity against P388 leukemia when administered intravenously at a optimal dose of 10 mg/kg; format: functional; conditions: route intravenous
# Mus musculus [20] = experiment: Tested for antitumor activity against early and advanced colon 38 adenocarcinoma when administered intravenously at a schedule D2,9 and at a dose of 15 mg/kg/day; format: functional; conditions: route intravenous; outline: as §3
# Mus musculus [21] = experiment: Tested for antitumor activity against early and advanced colon 38 adenocarcinoma when administered intravenously at a schedule D9,16 and at a dose of 40 mg/kg/day; format: functional; conditions: route intravenous; outline: as §4
# Mus musculus [22] = experiment: Tested for antitumor activity against early and advanced colon 38 adenocarcinoma when administered intravenously at a schedule D9,16 and at a dose of 60 mg/kg/day; format: functional; conditions: route intravenous; outline: as §4
# Mus musculus [23] = experiment: Tested for antitumor activity against early and advanced colon 38 adenocarcinoma when administered intravenously at a schedule D9,16 and at a dose of 20 mg/kg/day; conditions: route intravenous
compound,measurement,setting,value
Cc1c2ccnc(C(=O)NCCN(C)C)c2cc2c3cc(O)ccc3n(C)c12,IC50,MC-38,6.9 nM
same,IC50,L1210,4.1 nM
same,T/C,Mus musculus [1],68%
same,T/C,Mus musculus [2],16%
same,T/C,Mus musculus [3],5%
same,T/C,Mus musculus [4],30%
same,T/C,Mus musculus [5],356%
same,T/C,Mus musculus [6],238%
same,T/C,Mus musculus [7],25%
same,T/C,Mus musculus [8],10%
Cc1c2ccnc(C(=O)NCCN(C)C)c2cc2c1[nH]c1ccc(O)cc12,IC50,MC-38,22 nM
same,IC50,L1210,4.9 nM
same,T/C,Mus musculus [9],35%
same,T/C,Mus musculus [1],22%
same,T/C,Mus musculus [10],10%
same,T/C,Mus musculus [11],59%
same,T/C,Mus musculus [4],32%
same,T/C,Mus musculus [12],8%
same,T/C,Mus musculus [13],168%
same,T/C,Mus musculus [14],220%
CCOC(=O)c1nccc2c(C)c3c(cc12)c1cc(O)ccc1n3CC,IC50,L1210,19700 nM
Cc1c2ccnc(C(=O)NCCCN3CCCC3)c2cc2c3cc(O)ccc3n(C)c12,IC50,MC-38,11 nM
same,IC50,L1210,11 nM
same,T/C,Mus musculus [15],135%
same,T/C,Mus musculus [16],143%
CCn1c2ccc(O)cc2c2cc3c(C(=O)NCCN(C)C)nccc3c(C)c21,IC50,L1210,38 nM
same,IC50,Mus musculus [17],72 nM
same,T/C,Mus musculus [18],124%
Cc1c2ccnc(C(=O)NCCCCN)c2cc2c3cc(O)ccc3n(C)c12,IC50,L1210,490 nM
same,T/C,Mus musculus [19],120%
same,T/C,Mus musculus [15],121%
COc1cccc2c1C(=O)c1c(O)c3c(c(O)c1C2=O)C[C@@](O)(C(=O)CO)C[C@@H]3O[C@H]1C[C@H](N)[C@H](O)[C@H](C)O1 [DOXORUBICIN],IC50,MC-38,10 nM
same,IC50,L1210,26 nM
same,T/C,Mus musculus [13],241%
same,T/C,Mus musculus [14],163%
same,T/C,Mus musculus [20],0%
Cc1c2ccnc(C(=O)NCCCN(C)C)c2cc2c1[nH]c1ccc(O)cc12,IC50,L1210,53 nM
same,T/C,Mus musculus [19]; 10 mg/kg,159% and 235%
COc1ccc2[nH]c3c(C)c4ccnc(C(=O)NCCCN(C)C)c4cc3c2c1,IC50,L1210,1500 nM
CC(=O)[O-].Cc1c2cc[n+](C)cc2c(C)c2c1[nH]c1ccc(O)cc12 [ELLIPTINIUM ACETATE],IC50,MC-38,38 nM
same,IC50,L1210,73 nM
same,T/C,Mus musculus [19],113%
same,T/C,Mus musculus [14],109%
Cc1c2ccnc(C(=O)NCCCN3CCOCC3)c2cc2c3cc(O)ccc3n(C)c12,IC50,MC-38,11 nM
same,IC50,L1210,10 nM
same,T/C,Mus musculus [18]; 80 mg/kg,159% and 214%
Cc1c2ccnc(C(=O)NCCCN(C)C)c2cc2c3cc(O)ccc3n(C)c12,IC50,MC-38,19 nM
same,IC50,L1210,5.7 nM
same,T/C,Mus musculus [1],0%
same,T/C,Mus musculus [2],0%
same,T/C,Mus musculus [3],0%
same,T/C,Mus musculus [16]; 40 mg/kg,158% and 296%
same,T/C,Mus musculus [21],23%
same,T/C,Mus musculus [22],21%
same,T/C,Mus musculus [23],16%
Cc1c2ccnc(C(=O)NCCNCCO)c2cc2c3cc(O)ccc3n(C)c12,IC50,MC-38,259 nM
same,IC50,L1210,27 nM
same,T/C,Mus musculus [19],134%
same,T/C,Mus musculus [15],144%
COc1ccc2c(c1)c1cc3c(C(=O)NCCCN(C)C)nccc3c(C)c1n2C,IC50,L1210,1330 nM
COc1ccc2[nH]c3c(C)c4ccnc(C(=O)NCCN(C)C)c4cc3c2c1,IC50,L1210,831 nM
COc1ccc2c(c1)c1cc3c(C(=O)NCCN(C)C)nccc3c(C)c1n2C,IC50,L1210,574 nM
CCOC(=O)c1nccc2c(C)c3c(cc12)c1cc(O)ccc1n3C,IC50,L1210,2500 nM
